How the values were obtained:
Format in all cases: functional
Spodoptera litura [1] = test: Insecticidal activity against third-instar larval stage of Spodoptera litura in compound-treated castor leaves assessed as larval mortality at 10 ug/cm2 relative to control
Earias vittella [2] = test: Insecticidal activity against third-instar larval stage of Earias vitella assessed as larval mortality at 5 ug/cm3 administered through artificial diet containing Abelmoschus esculentus seed powder (reference value: 4%)
Earias vittella [3] = test: Insecticidal activity against female adult Earias vitella assessed as adult longevity time at 5 ug/cm3 administered through artificial diet containing Abelmoschus esculentus seed powder (reference value: 8.6 +/- 0.48 days)
Spodoptera litura [4] = test: Antifeedant activity against third-instar larval stage of Spodoptera litura in compound-treated castor leaves assessed as decrease in diet consumption at 10 ug/cm2 after 24 hr by no-choice leaf disk assay relative to acetone-treated control; set-up: scale not given: the % may be the effect or the level left
Procedure, shortened: (§1)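 Larvae were reared on castor leaves at 25 ± 2 °C. In a no-choice test, compound in acetone was painted on the abaxial side of castor leaf disks and air-dried. Five freshly molted third-instar larvae, starved 4 h, were placed per Petri dish with wet cotton. There were five replicates. After 24 h, consumed leaf area was read on a leaf area meter. %AF = 100 − (treated/control)×100.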

Earias vittella [5] = test: Insecticidal activity against adult Earias vitella assessed as adult deformity at 10 ug/cm3 administered through artificial diet containing Abelmoschus esculentus seed powder (reference value: 4%)
Earias vittella [6] = test: Insecticidal activity against pupal stage of Earias vitella assessed as pupal weight at 10 ug/cm3 administered through artificial diet containing Abelmoschus esculentus seed powder (reference value: 88.2 +/- 4.01 mg)
Earias vittella [7] = test: Insecticidal activity against male adult Earias vitella assessed as adult longevity time at 10 ug/cm3 administered through artificial diet containing Abelmoschus esculentus seed powder (reference value: 8.2 +/- 0.4 days)
Spodoptera litura [8] = test: Insecticidal activity against adult Spodoptera litura in compound-treated castor leaves assessed as adult deformity at 5 ug/cm2 relative to control
Earias vittella [9] = test: Insecticidal activity against adult Earias vitella assessed as adult emergence at 10 ug/cm3 administered through artificial diet containing Abelmoschus esculentus seed powder (reference value: 88%)
Earias vittella [10] = test: Insecticidal activity against third-instar larval stage of Earias vitella assessed as total larval duration time at 5 ug/cm3 administered through artificial diet containing Abelmoschus esculentus seed powder (reference value: 8.2 +/- 0.48 days)
Spodoptera litura [11] = test: Antifeedant activity against third-instar larval stage of Spodoptera litura in compound-treated castor leaves assessed as decrease in diet consumption at 5 ug/cm2 after 24 hr by no-choice leaf disk assay relative to acetone-treated control; set-up: scale not given: the % may be the effect or the level left; procedure, shortened: as §1
Earias vittella [12] = test: Insecticidal activity against male adult Earias vitella assessed as adult longevity time at 5 ug/cm3 administered through artificial diet containing Abelmoschus esculentus seed powder (reference value: 8.2 +/- 0.4 days)
Spodoptera litura [13] = test: Insecticidal activity against pupal stage of Spodoptera litura in compound-treated castor leaves assessed as pupal mortality at 5 ug/cm2 relative to control
Spodoptera litura [14] = test: Insecticidal activity against pupal stage of Spodoptera litura in compound-treated castor leaves assessed as pupal duration time at 5 ug/cm2 (reference value: 9.2 +/- 0.74 days)
Earias vittella [15] = test: Insecticidal activity against female adult Earias vitella assessed as adult longevity time at 10 ug/cm3 administered through artificial diet containing Abelmoschus esculentus seed powder (reference value: 8.6 +/- 0.48 days)
Earias vittella [16] = test: Insecticidal activity against pupal stage of Earias vitella assessed as pupal mortality at 5 ug/cm3 administered through artificial diet containing Abelmoschus esculentus seed powder (reference value: 8%)
Earias vittella [17] = test: Insecticidal activity against third-instar larval stage of Earias vitella assessed as larval mortality at 10 ug/cm3 administered through artificial diet containing Abelmoschus esculentus seed powder (reference value: 4%)
Spodoptera litura [18] = test: Insecticidal activity against female adult Spodoptera litura in compound-treated castor leaves assessed as adult longevity time at 10 ug/cm2 (reference value: 10 +/- 0.63 days)
Spodoptera litura [19] = test: Insecticidal activity against female adult Spodoptera litura in compound-treated castor leaves assessed as adult longevity time at 5 ug/cm2 (reference value: 10 +/- 0.63 days)
Spodoptera litura [20] = test: Insecticidal activity against third-instar larval stage of Spodoptera litura in compound-treated castor leaves assessed as total larval duration time at 10 ug/cm2 (reference value: 12.4 +/- 0.48 days)
Spodoptera litura [21] = test: Insecticidal activity against pupal stage of Spodoptera litura in compound-treated castor leaves assessed as pupal duration time at 10 ug/cm2 (reference value: 9.2 +/- 0.74 days)
Earias vittella [22] = test: Insecticidal activity against adult Earias vitella assessed as adult deformity at 5 ug/cm3 administered through artificial diet containing Abelmoschus esculentus seed powder (reference value: 4%)
Spodoptera litura [23] = test: Insecticidal activity against third-instar larval stage of Spodoptera litura in compound-treated castor leaves assessed as total larval duration time at 5 ug/cm2 (reference value: 12.4 +/- 0.48 days)
Earias vittella [24] = test: Insecticidal activity against pupal stage of Earias vitella assessed as pupal duration time at 5 ug/cm3 administered through artificial diet containing Abelmoschus esculentus seed powder (reference value: 6.4 +/- 0.21 days)
Earias vittella [25] = test: Insecticidal activity against adult Earias vitella assessed as adult emergence at 5 ug/cm3 administered through artificial diet containing Abelmoschus esculentus seed powder (reference value: 88%)
Spodoptera litura [26] = test: Insecticidal activity against adult Spodoptera litura in compound-treated castor leaves assessed as adult deformity at 10 ug/cm2 relative to control
Earias vittella [27] = test: Insecticidal activity against pupal stage of Earias vitella assessed as pupal mortality at 10 ug/cm3 administered through artificial diet containing Abelmoschus esculentus seed powder (reference value: 8%)
Spodoptera litura [28] = test: Insecticidal activity against pupal stage of Spodoptera litura in compound-treated castor leaves assessed as pupal mortality at 10 ug/cm2 relative to control
Spodoptera litura [29] = test: Insecticidal activity against male adult Spodoptera litura in compound-treated castor leaves assessed as adult longevity time at 10 ug/cm2 (reference value: 9.4 +/- 0.48 days)
Spodoptera litura [30] = test: Insecticidal activity against third-instar larval stage of Spodoptera litura in compound-treated castor leaves assessed as larval mortality at 5 ug/cm2 relative to control
Spodoptera litura [31] = test: Insecticidal activity against male adult Spodoptera litura in compound-treated castor leaves assessed as adult longevity time at 5 ug/cm2 (reference value: 9.4 +/- 0.48 days)
Earias vittella [32] = test: Insecticidal activity against pupal stage of Earias vitella assessed as pupal weight at 5 ug/cm3 administered through artificial diet containing Abelmoschus esculentus seed powder (reference value: 88.2 +/- 4.01 mg)
Spodoptera litura [33] = test: Insecticidal activity against adult Spodoptera litura in compound-treated castor leaves assessed as adult emergence at 5 ug/cm2 relative to control
Spodoptera litura [34] = test: Insecticidal activity against adult Spodoptera litura in compound-treated castor leaves assessed as adult emergence at 10 ug/cm2 relative to control
Earias vittella [35] = test: Antifeedant activity against third-instar larval stage of Earias vitella assessed as decrease in diet consumption at 5 ug/cm3 administered through artificial diet containing Abelmoschus esculentus seed powder after 24 hr relative to acetone-treated control; set-up: scale not given: the % may be the effect or the level left
Procedure, shortened: (§2)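 Artificial diet was modified Klein medium with bhendi (Abelmoschus esculentus) seed powder in place of alfalfa. Compound in acetone was mixed into bhendi meal 12 h before diet preparation so the solvent evaporated. One 3 g diet cube was given to five freshly molted third-instar larvae in a muslin-covered container. After 24 h the cubes were weighed. %AF = 100 − (treated/control)×100.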

Spodoptera litura [36] = test: Insecticidal activity against pupal stage of Spodoptera litura in compound-treated castor leaves assessed as pupal weight at 10 ug/cm2 (reference value: 302.4 +/- 5.9 mg)
Earias vittella [37] = test: Insecticidal activity against third-instar larval stage of Earias vitella assessed as total larval duration time at 10 ug/cm3 administered through artificial diet containing Abelmoschus esculentus seed powder (reference value: 8.2 +/- 0.48 days)
Spodoptera litura [38] = test: Insecticidal activity against pupal stage of Spodoptera litura in compound-treated castor leaves assessed as pupal weight at 5 ug/cm2 (reference value: 302.4 +/- 5.9 mg)
Earias vittella [39] = test: Insecticidal activity against pupal stage of Earias vitella assessed as pupal duration time at 10 ug/cm3 administered through artificial diet containing Abelmoschus esculentus seed powder (reference value: 6.4 +/- 0.21 days)
Earias vittella [40] = test: Antifeedant activity against third-instar larval stage of Earias vitella assessed as decrease in diet consumption at 10 ug/cm3 administered through artificial diet containing Abelmoschus esculentus seed powder after 24 hr relative to acetone-treated control; set-up: scale not given: the % may be the effect or the level left; procedure, shortened: as §2

SMILES | mortality at 10 µg/cm2 (Spodoptera litura [1]) [%] | mortality (Earias vittella [2]) [%] | Time (Earias vittella [3]) [days] | Activity (Spodoptera litura [4]) [%] | Activity (Earias vittella [5]) [%] | Activity (Earias vittella [6]) [mg] | Time (Earias vittella [7]) [days] | Activity (Spodoptera litura [8]) [%] | Activity (Earias vittella [9]) [%] | Time (Earias vittella [10]) [days] | Activity (Spodoptera litura [11]) [%] | Time (Earias vittella [12]) [days] | mortality at 5 µg/cm2 (Spodoptera litura [13]) [%] | Time (Spodoptera litura [14]) [days] | Time (Earias vittella [15]) [days] | mortality (Earias vittella [16]) [%] | mortality (Earias vittella [17]) [%] | Time (Spodoptera litura [18]) [days] | Time (Spodoptera litura [19]) [days] | Time (Spodoptera litura [20]) [days] | other results
CC[C@@](C)(OC(C)=O)C(=O)O[C@H]1[C@H](O)C[C@@H]2[C@@](C)([C@@H]3C[C@H]4C=CO[C@H]4O3)[C@H](C)C[C@H](OC(C)=O)[C@@]2(COC(C)=O)[C@@]12CO2 [CLERODENDRIN B] | 44 | 15 | 5.8 | 84.9 | 16 | 50.4 | 4.6 | 12 | 44 | 10.6 | 76.5 | 5.4 | 29.4 | 12 | 4.8 | 40 | 20 | 5.2 | 6.4 | 15.8 | Time (Spodoptera litura [21]): 13 days; Activity (Earias vittella [22]): 8%; Time (Spodoptera litura [23]): 14.5 days; Time (Earias vittella [24]): 10 days; Activity (Earias vittella [25]): 52.5%; Activity (Spodoptera litura [26]): 16.8%; mortality (Earias vittella [27]): 42.5%; mortality at 10 µg/cm2 (Spodoptera litura [28]): 37%; Time (Spodoptera litura [29]): 6.2 days; mortality at 5 µg/cm2 (Spodoptera litura [30]): 32%; Time (Spodoptera litura [31]): 6.8 days; Activity (Earias vittella [32]): 55 mg; Activity (Spodoptera litura [33]): 59.2%; Activity (Spodoptera litura [34]): 46.4%; Activity (Earias vittella [35]): 74.85%; Activity (Spodoptera litura [36]): 220.2 mg; Time (Earias vittella [37]): 11.2 days; Activity (Spodoptera litura [38]): 240 mg; Time (Earias vittella [39]): 12.2 days; Activity (Earias vittella [40]): 82.14%
CC(=O)OC[C@@]12[C@@H](OC(C)=O)C[C@@H](C)[C@](C)([C@@H]3C[C@H]4C=CO[C@H]4O3)[C@H]1C[C@@H](O)[C@H](OC(=O)C(C)(C)OC(C)=O)[C@]21CO1 [CLERODENDRIN C] | 14 | 4 | 7.6 | 65 | 8 | 66.2 | 6.8 | 4 | 70.5 | 8.4 | 56 | 7 | 20.2 | 10 | 7.2 | 20 | 8 | 8.2 | 8.9 | 12.5 | Time (Spodoptera litura [21]): 10.6 days; Activity (Earias vittella [22]): 4%; Time (Spodoptera litura [23]): 12.5 days; Time (Earias vittella [24]): 7.2 days; Activity (Earias vittella [25]): 76%; Activity (Spodoptera litura [26]): 8%; mortality (Earias vittella [27]): 22.5%; mortality at 10 µg/cm2 (Spodoptera litura [28]): 22.7%; Time (Spodoptera litura [29]): 8.5 days; mortality at 5 µg/cm2 (Spodoptera litura [30]): 12.5%; Time (Spodoptera litura [31]): 9.2 days; Activity (Earias vittella [32]): 69 mg; Activity (Spodoptera litura [33]): 76%; Activity (Spodoptera litura [34]): 69.6%; Activity (Earias vittella [35]): 31%; Activity (Spodoptera litura [36]): 282.2 mg; Time (Earias vittella [37]): 8.2 days; Activity (Spodoptera litura [38]): 289.8 mg; Time (Earias vittella [39]): 7.8 days; Activity (Earias vittella [40]): 41.54%

— ChEMBL document CHEMBL3046016, “Antifeedant and growth inhibitory effects of some neo-clerodane diterpenoids isolated from Clerodendron species (Verbenaceae) on Earias vitella and Spodoptera litura” (2003)
